The record followed here is ChEMBL document CHEMBL4002604, “Evaluation of biological properties of 3,3',4,4'-benzophenonetetracarboxylic dianhydride derivatives and their ability to inhibit hexokinase activity” (2017).

The subject of assay [1] is P19. The assay is described as follows: Cytotoxicity against undifferentiated mouse P19 cells assessed as cell mass at 1 to 100 uM after 24 hrs by SRB assay relative to control. It counts as functional. In outline:
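Cell mass by SRB assay in P19 cells (CRL-1825), either undifferentiated (P19SCs) or differentiated (P19dCs). Cells exposed to 1, 10 or 100 µM for 24, 48 or 72 h. Values expressed relative to untreated control. Means ± SD from at least 4 independent measurements, 6 repeats each. Significance vs control at p<0.05.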
A general note: Sulforhodamine B stains cellular protein and so reports cell mass.

Assay [2] deals with P19. Kind of assay: Cytotoxicity against undifferentiated mouse P19 cells assessed as metabolic activity at 1 to 100 uM after 48 hrs by resazurin assay relative to control. It counts as functional. The method, boiled down:
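Metabolic activity by resazurin reduction in undifferentiated (P19SCs) or differentiated (P19dCs) P19 cells. Exposure to 1, 10 or 100 µM for 24, 48 or 72 h. Read-out relative to untreated control. Significance vs control at p<0.05.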
For orientation: Alamar Blue is a resazurin reagent that responds to reducing activity.

The test system of assay [3] is P19. The assay is described as follows: Cytotoxicity against undifferentiated mouse P19 cells assessed as mitochondrial membrane potential at 1 uM after 72 hrs by TMRF dye based fluorescence assay relative to control. It counts as functional. In outline:
(§1)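 Undifferentiated (P19SCs) or differentiated (P19dCs) P19 cells incubated 24 or 72 h with 1 or 100 µM. Mitochondrial membrane potential and mitochondrial superoxide levels measured and expressed relative to untreated control. Means ± SD from 4 independent measurements, at least 4 repeats each. Significance at p<0.05.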

The test system of assay [4] is P19. Kind of assay: Cytotoxicity against undifferentiated mouse P19 cells assessed as mitochondrial membrane potential at 100 uM after 72 hrs by TMRF dye based fluorescence assay relative to control. It counts as functional. In outline:
as §1

Assay [5] relates to P19. Kind of assay: Cytotoxicity against differentiated mouse P19 cells assessed as mitochondrial membrane potential at 1 uM after 24 hrs by TMRF dye based fluorescence assay relative to control. It counts as functional. The method, boiled down:
as §1

Assay [6] has as its system P19. The assay is described as follows: Cytotoxicity against differentiated mouse P19 cells assessed as mitochondrial membrane potential at 100 uM after 24 hrs by TMRF dye based fluorescence assay relative to control. It counts as functional. The method, boiled down:
as §1

Assay [7] has as its target T1, Hexokinase-2 (Homo sapiens) (UniProt P52789).
T1 sequence (whole entry): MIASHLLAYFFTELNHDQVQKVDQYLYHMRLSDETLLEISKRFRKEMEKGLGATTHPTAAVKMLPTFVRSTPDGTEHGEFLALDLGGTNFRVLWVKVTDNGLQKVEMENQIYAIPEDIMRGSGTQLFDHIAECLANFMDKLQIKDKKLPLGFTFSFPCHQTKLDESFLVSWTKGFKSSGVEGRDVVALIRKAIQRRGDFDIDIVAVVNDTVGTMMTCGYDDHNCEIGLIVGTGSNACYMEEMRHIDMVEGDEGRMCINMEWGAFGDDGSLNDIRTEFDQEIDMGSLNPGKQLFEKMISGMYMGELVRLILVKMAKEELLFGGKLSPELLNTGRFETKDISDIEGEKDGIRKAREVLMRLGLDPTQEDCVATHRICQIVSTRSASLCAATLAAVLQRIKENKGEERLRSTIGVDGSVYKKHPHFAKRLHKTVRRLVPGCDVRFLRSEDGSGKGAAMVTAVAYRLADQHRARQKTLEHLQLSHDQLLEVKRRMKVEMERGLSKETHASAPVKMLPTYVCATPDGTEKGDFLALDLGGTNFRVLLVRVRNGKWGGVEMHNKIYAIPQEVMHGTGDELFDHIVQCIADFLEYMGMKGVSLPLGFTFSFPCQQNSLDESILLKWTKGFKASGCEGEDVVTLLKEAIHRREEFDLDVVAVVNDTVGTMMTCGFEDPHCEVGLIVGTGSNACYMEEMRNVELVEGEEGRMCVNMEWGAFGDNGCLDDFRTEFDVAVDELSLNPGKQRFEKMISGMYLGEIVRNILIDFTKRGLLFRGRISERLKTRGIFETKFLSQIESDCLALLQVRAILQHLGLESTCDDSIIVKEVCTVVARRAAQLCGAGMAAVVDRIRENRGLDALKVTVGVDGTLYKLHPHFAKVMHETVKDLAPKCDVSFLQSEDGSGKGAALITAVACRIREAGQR
Kind of assay: Inhibition of recombinant human HK2 using [U-14C]-labeled glucose as substrate in presence of ATP and NADP by G6PD enzyme coupled spectrophotometric assay. The following applies: in the assay text read “glucose” for “[U-14C]-labeled glucose”. The method, boiled down: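 Coupled hexokinase assay at 340 nm following G6P-dependent NADP→NADPH conversion. Enzyme source is freshly prepared, centrifuged undifferentiated P19 lysate supernatant or recombinant human HKII. Buffer: 100 mM Tris-HCl pH 8.0, 0.5 mM EDTA, 10 mM MgCl2, 2 mM glucose, 0.1 mM NADP, 0.1 U/ml G6PD. Preincubated 10 min at 37°C; reaction started with 10 mM ATP. Means ± SD, 4 experiments, at least 4 repeats each.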

Assay [8] has as its system P19. The assay is described as follows: Cytotoxicity against differentiated mouse P19 cells assessed as mitochondrial membrane potential at 100 uM after 72 hrs by TMRF dye based fluorescence assay relative to control. It counts as functional. The method, boiled down: as §1
For assay [9], the system named is P19. The assay is described as follows: Cytotoxicity against differentiated mouse P19 cells assessed as mitochondrial superoxide anion level at 1 uM after 24 hrs by MitoSox dye based fluorescence assay relative to control. It counts as functional. In outline: as §1
Assay [10] concerns the target T2, Hexokinase-2 (Mus musculus) (UniProt O08528).
T2 sequence (whole entry): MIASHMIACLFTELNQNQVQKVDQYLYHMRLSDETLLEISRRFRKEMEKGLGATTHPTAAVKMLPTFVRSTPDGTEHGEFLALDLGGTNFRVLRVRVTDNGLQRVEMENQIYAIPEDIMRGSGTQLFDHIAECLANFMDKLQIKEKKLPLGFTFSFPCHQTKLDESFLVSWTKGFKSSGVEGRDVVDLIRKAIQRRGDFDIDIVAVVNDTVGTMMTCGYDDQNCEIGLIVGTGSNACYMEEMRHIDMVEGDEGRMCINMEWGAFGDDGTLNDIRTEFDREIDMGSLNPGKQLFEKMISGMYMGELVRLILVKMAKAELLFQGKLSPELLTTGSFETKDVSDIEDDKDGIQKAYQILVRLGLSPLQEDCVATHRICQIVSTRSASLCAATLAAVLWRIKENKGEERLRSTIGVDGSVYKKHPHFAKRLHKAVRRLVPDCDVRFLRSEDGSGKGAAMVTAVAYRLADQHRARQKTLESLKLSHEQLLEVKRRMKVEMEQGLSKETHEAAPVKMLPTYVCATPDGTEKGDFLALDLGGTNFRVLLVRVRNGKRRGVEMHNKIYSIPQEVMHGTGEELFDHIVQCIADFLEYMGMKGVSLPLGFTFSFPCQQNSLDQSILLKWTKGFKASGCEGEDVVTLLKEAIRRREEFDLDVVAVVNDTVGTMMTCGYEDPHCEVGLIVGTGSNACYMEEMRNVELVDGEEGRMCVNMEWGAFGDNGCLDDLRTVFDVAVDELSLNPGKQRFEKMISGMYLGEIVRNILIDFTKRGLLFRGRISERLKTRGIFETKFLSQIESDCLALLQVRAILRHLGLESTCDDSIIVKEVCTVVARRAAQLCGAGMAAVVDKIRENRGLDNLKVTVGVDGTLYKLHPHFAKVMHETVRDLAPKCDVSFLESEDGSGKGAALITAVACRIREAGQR
Kind of assay: Potency index, ratio of compound effect to 2-DG effect for inhibition of HK2 in mouse undifferentiated P19 cells.

In the case of `O=C(c1ccc2c(c1)C(=O)N(c1cccc(O)c1)C2=O)c1ccc2c(c1)C(=O)N(c1cccc(O)c1)C2=O`, the Activity with P19 [1] stood at 103.3%; with P19 [2], 76.5%; in the assay with P19 [3], 110.4%; with P19 [4] it was 131.1%; in the assay with P19 [5], 94.5%; in the assay with P19 [6], 96.4%. For the same molecule, the Activity is recorded as 50.9% with P19 [8] and 112.2% with P19 [9]. Further, the inhibition result in [7] was “Dose-dependent effect”. Further, the Ratio in [10] is above 500.
